Data: ChEMBL document CHEMBL4052822, “Design and Synthesis of Orally Bioavailable Piperazine Substituted 4(1H)-Quinolones with Potent Antimalarial Activity: Structure-Activity and Structure-Property Relationship Studies” (J Med Chem, 2018)
The source made the active and inactive calls. The calls are words filed in the database; no cut-off is given here.

Key:
Plasmodium falciparum [1] = experiment: Antimalarial activity against pyrimethamine/chloroquine-resistant Plasmodium falciparum W2 infected in human type A-positive erythrocytes after 48 hrs by [3H]-hypoxanthine incorporation assay; type: functional, cell-based
Outline: (§1)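 Compound from 10.0 mM DMSO stock, diluted ≥1:400, then 11 concentrations in duplicate. Incubated at 37 °C under 90% N2/5% O2/5% CO2 for 48 h, then 3H-hypoxanthine added for 24 h more. CPM counted; EC50 by nonlinear regression.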

Plasmodium falciparum [2] = experiment: Antimalarial activity against mefloquine/chloroquine/atovaquone/pyrimethamine-resistant Plasmodium falciparum TM90-C2B infected in human type A-positive erythrocytes after 48 hrs by [3H]-hypoxanthine incorporation assay; type: functional, cell-based; outline: as §1
[3] = Resistance index, ratio of EC50 for mefloquine/chloroquine/atovaquone/pyrimethamine-resistant Plasmodium falciparum TM90-C2B to EC50 for pyrimethamine/chloroquine-resistant Plasmodium falciparum W2; type: functional
J774 = experiment: Cytotoxicity against mouse J774 cells after 72 hrs by CellTiter-96 aqueous one solution cell proliferation assay; type: cell-based; details: J774, 72 h
Outline: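 Compounds from 10 µg/mL or 20 µM top concentration, 1:2 serial dilutions over 11 concentrations, 72 h at 37 °C, 5% CO2. MTS-type reagent added for 4 h, absorbance read at 490 nm. IC50 by nonlinear regression.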

[4] = Aqueous solubility of compound at pH 6.5; type: physicochemical
Plasmodium berghei [5] = experiment: Antimalarial activity against Plasmodium berghei infected in human HepG2 cells after 44 hrs by luciferase assay; type: functional, cell-based; details: HepG2, 44 h
Outline: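 HepG2 cells, 75000 per well, in DMEM with 10% FBS at 37 °C, 5% CO2. 5000 Pb luciferase sporozoites from dissected mosquito salivary glands added per well for 3 h, then washed three times with PBS. Serially diluted compound added in triplicate, 44 h at 37 °C. Cells lysed, luciferase substrate added, luminescence read.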

Plasmodium berghei [6] = experiment: animal or person; details: in Mus musculus, po, read-out: INH
Plasmodium berghei [7] = experiment: Antimalarial activity against blood stage form of GFP transfected Plasmodium berghei infected in mouse assessed as mouse survival day at 10 mg/kg, po administered on day 3, 4, 5 post infection by Thompson test; type: functional
Plasmodium berghei [8] = experiment: Antimalarial activity against blood stage form of GFP transfected Plasmodium berghei infected in mouse assessed as protection against parasitemia at 10 mg/kg, po administered on day 3, 4, 5 post infection measured on day 30 by Thompson test; type: functional, organism-based
Outline: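 Modified Thompson model: mice inoculated ip with 2×10^6 P. berghei (GFP)-infected red blood cells, parasitemia near 1% by day 3. […] Animals followed for 30 days; survival to day 30 with parasitemia below 1% counted as cure.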

Plasmodium berghei [9] = experiment: animal or person; details: in Mus musculus, po, read-out: INH; remark: listed apart in the source

| SMILES | EC50 (Plasmodium falciparum [1]) | EC50 (Plasmodium falciparum [2]) | Ratio EC50 [3] | EC50 (J774) | solubility [4] | EC50 (Plasmodium berghei [5]) | inhibition in vivo at 50 mg/kg (Plasmodium berghei [6]) | Survival (Plasmodium berghei [7]) | Activity (Plasmodium berghei [8]) | inhibition in vivo at 10 mg/kg (Plasmodium berghei [9]) |
| --- | --- | --- | --- | --- | --- | --- | --- | --- | --- | --- |
| COC(=O)c1c[nH]c2cc(CCN3CCN(c4ccccc4)CC3)ccc2c1=O | 25 nM | 1500 nM | 60 | > 20000 nM | ≥ 80 µM | – | – | – | – | – |
| CCN(CC)CCCC(C)Nc1ccnc2cc(Cl)ccc12 (stereo not given) [CHLOROQUINE] | – | – | – | 47200 nM | – | – | – | – | – | – |
| COC(=O)c1c[nH]c2cc(CN3CCN(c4ccc(OC)cc4)CC3)c(C)cc2c1=O | 0.57 nM | 180 nM | – | > 20000 nM | – | 4.1 nM | – | – | – | – |
| COC(=O)c1c[nH]c2cc(CCN3CCN(Cc4ccc(OC)cc4)CC3)ccc2c1=O | 12 nM | – | – | > 20000 nM | ≥ 80 µM | – | – | – | – | – |
| Cc1cc(=O)c2ccc(CN3CCN(c4ccc(F)cc4)CC3)cc2[nH]1 | 1200 nM | 1500 nM | 1.2 | > 20000 nM | – | – | – | – | – | – |
| C[C@H]1[C@@H](O)O[C@@H]2O[C@@]3(C)CC[C@H]4[C@H](C)CC[C@@H]1[C@@]24OO3 [ARTENIMOL] | – | – | – | 1500 nM | – | – | – | – | – | – |
| Cc1[nH]c2cc(CN3CCN(c4ccc(C(F)(F)F)cc4)CC3)ccc2c(=O)c1Br | 120 nM | 95 nM | 0.8 | > 20000 nM | – | – | – | – | – | – |
| COC(=O)c1c[nH]c2ccc(CN3CCN(c4ccc(C(F)(F)F)cc4)CC3)cc2c1=O | 45 nM | > 2000 nM | – | > 20000 nM | – | 85 nM | – | – | – | – |
| COC(=O)c1c[nH]c2cc(N3CCN(c4ccc(OC)cc4)CC3)c(OC)cc2c1=O | 43 nM | 2000 nM | 47 | > 20000 nM | – | > 100 nM | – | – | – | – |
| COC(=O)c1c[nH]c2cc(CN3CCN(c4ccc(OC)cc4)CC3)c(OC)cc2c1=O | 3.4 nM | 860 nM | – | 16000 nM | – | 10 nM | 70.6% | – | – | – |
| COC(=O)c1c[nH]c2cc(N3CCN(Cc4ccc(OC)cc4)CC3)ccc2c1=O | 20 nM | 1300 nM | 65 | – | – | – | – | – | – | – |
| COC(=O)c1c[nH]c2cc(CN3CCN(Cc4ccc(OC)cc4)CC3)c(OC)cc2c1=O | 10 nM | > 2000 nM | – | > 20000 nM | – | 52 nM | 24.6% | – | – | – |
| COC(=O)c1c[nH]c2cc(N3CCN(c4ccc(OC)cc4)CC3)ccc2c1=O | 7.8 nM | 150 nM | 20 | > 20000 nM | – | – | – | – | – | – |
| COC(=O)c1c[nH]c2cc(N3CCN(c4ccccc4)CC3)c(C)cc2c1=O | 46 nM | 1100 nM | – | 17000 nM | – | – | 31.6% | – | – | – |
| O=c1c(Br)c[nH]c2cc(CN3CCN(c4ccc(F)cc4)CC3)ccc12 | 810 nM | > 2000 nM | – | > 20000 nM | – | 0.86 nM | – | <=13 day | inactive | 33% |
| Cc1[nH]c2cc(CN3CCN(c4ccc(F)cc4)CC3)ccc2c(=O)c1Br | – | 26 nM | – | > 20000 nM | – | – | – | <=13 day | inactive | – |
| COC(=O)c1c[nH]c2ccc(CN3CCN(c4ccccc4)CC3)cc2c1=O | 150 nM | > 2000 nM | – | > 20000 nM | – | 91 nM | – | – | – | – |
| COC(=O)c1c[nH]c2cc(CN3CCN(c4ccc(F)cc4)CC3)ccc2c1=O | 1.8 nM | 130 nM | – | 2000 nM | – | 1.1 nM | – | <=21 day | inactive | – |
| COC(=O)c1c[nH]c2cc(N3CCN(Cc4ccccc4)CC3)c(C)cc2c1=O | 13 nM | 980 nM | 75 | > 20000 nM | – | > 100 nM | – | – | – | – |
| COC(=O)c1c[nH]c2cc(CN3CCN(c4ccc(F)cc4)CC3)c(OC)cc2c1=O | 1.8 nM | 220 nM | – | > 20000 nM | – | 32 nM | 56.9% | – | – | – |
| COC(=O)c1c[nH]c2cc(CCN3CCN(Cc4ccccc4)CC3)ccc2c1=O | 120 nM | > 2000 nM | – | > 20000 nM | ≥ 80 µM | 160 nM | – | – | – | – |
| O=c1c(Cl)c[nH]c2cc(CN3CCN(c4ccc(F)cc4)CC3)ccc12 | 1100 nM | > 2000 nM | – | > 20000 nM | – | – | 71.9% | – | – | – |
| COC(=O)c1c[nH]c2cc(CN3CCN(Cc4ccc(OC)cc4)CC3)c(C)cc2c1=O | 2.4 nM | 1000 nM | – | > 20000 nM | – | – | – | – | – | – |
